Screens: PubChem BioAssay, The Scripps Research Institute Molecular Screening Center
V1aR counter: V1a receptor agonism, counter-screen for OXTR agonists; CHO-V1R cells, Fluo-8 calcium fluorescence, agonist mode; 0% DMSO, 100% 3 nM vasopressin; 320,000 tested, 0.25% active; P37288; activation, % at 3 µM;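 active = activation above the mean activation of all tested compounds plus 3 SD, per screening run, cut at about 20% in these data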;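 also: signal is peak over basal fluorescence ratio across a 100 second FLIPR read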
OX1R antag-1: OX1R (human) antagonism. O43613. OX1R-expressing cells, FRET antagonist read-out. inhibition, % at 6.6 µM. 330,000 tested, 1.8% active; in the data active = inhibition mostly above about 38%, no sharp cut-off; inactive = mostly below about 40%;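 also: 0% = agonist challenge alone and 100% = reference antagonist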
Target sequence (O43613 whole entry, looked up): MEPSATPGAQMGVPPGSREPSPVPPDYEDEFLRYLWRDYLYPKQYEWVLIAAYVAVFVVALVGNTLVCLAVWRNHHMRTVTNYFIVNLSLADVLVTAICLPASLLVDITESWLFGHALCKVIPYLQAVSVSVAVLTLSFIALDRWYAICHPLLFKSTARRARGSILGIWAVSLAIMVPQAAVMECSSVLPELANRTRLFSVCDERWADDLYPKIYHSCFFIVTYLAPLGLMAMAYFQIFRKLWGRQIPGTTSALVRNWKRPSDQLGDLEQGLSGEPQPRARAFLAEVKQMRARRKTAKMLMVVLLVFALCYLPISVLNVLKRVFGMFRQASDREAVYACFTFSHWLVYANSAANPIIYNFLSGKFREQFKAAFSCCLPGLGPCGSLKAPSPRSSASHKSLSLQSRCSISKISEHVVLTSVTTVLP
OX1R antag-2: human HCRTR1 antagonism. O43613. CHO/OX1R cells, Fluo-8 calcium fluorescence, orexin A. 330,000 tested, 0.43% active. inhibition, % at 5 µM;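 active = inhibition above its plate's threshold, mean inhibition of all tested compounds on the plate plus 3 SD, cut at about 37% in these data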;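 also: 0% = orexin A challenge wells and 100% = SB-334867-A antagonist wells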
OXTR potentiate: potentiates the human oxytocin receptor response; P30559; CHO-OTR cells, Fluo-8 calcium fluorescence, potentiator mode; 0% = oxytocin EC15, 100% = EC100; activation, % at 3 µM; 320,000 tested, 0.061% active; AID 2445;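 active = activation above that plate's cutoff, the mean activation of tested compounds plus 3 SD, cut at about 6.6% in these data, passing the limit was not always enough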;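 also: 100% uses oxytocin at 75 nM as the full agonist control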
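Assay system: CHO-OTR cells, human receptor / Also added: oxytocin at about EC15, sub-maximal agonist stimulus / Dosing: single dose, 3.0 µM nominal final compound concentration / Incubation: 6 min pre-incubation, 100 s read / Technique: Fluo-8 calcium dye fluorescence / Read-out: % activation vs EC15 and EC100 oxytocin / Benchmarks: EC15 oxytocin low, 75 nM oxytocin high / Replicates: singlicate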
OXTR agonist: agonists of human oxytocin receptor. 320,000 tested, 0.32% active. P30559. CHO-OTR cells, Fluo-8 calcium fluorescence; normalized: DMSO 0%, oxytocin 100%. activation, % at 3 µM;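 active = activation above the mean of all tested compounds plus 3 SD, cutoff set per screening run, cut at about 20% in these data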;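 also: peak over basal fluorescence ratio from a 100 s FLIPR kinetic read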
CHO parental Ca: signal in parental CHO cells, OX1R antagonist counter-screen; inhibition, % at 5.6 µM; parental CHO-K1, ATP-induced calcium, Fluo-8 fluorescence; 330,000 tested, 0.63% active; AID 463079;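 active = inhibition above that plate's mean sample inhibition plus 3 SD, cut at about 26% in these data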;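 also: 0% = ATP-challenged DMSO wells and 100% = DMSO wells without ATP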
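Material: parental CHO cells / Compound: single nominal dose of 5.6 µM per compound / Signal: Fluo-8 fluorescence / Replicates: singlicate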
OX1R HTRF conf: confirmation of human orexin 1 receptor antagonists, HTRF format; shares compounds with OX1R antag-1; OX1R-expressing cells, HTRF antagonist assay; 1,800 tested, 49% active; inhibition, % at 6.6 µM; in the data active = inhibition above about 55%;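 also: CHO cells expressing OX1R stimulated with orexin A at about EC80; 0% = agonist challenge alone and 100% = reference antagonist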
CHO-K1 HTRF: signal in parental CHO-K1 cells, OX1R antagonist counter-screen | shares compounds with OX1R antag-1 | HTRF counterscreen | inhibition, % at 6.6 µM | 1,800 tested, 48% active; in the data active = inhibition above about 17%;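 also: 0% = agonist challenge with vehicle and 100% = vehicle alone without agonist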
* = called active by the depositor; nt = no result given. Shown are actives, neighbours in structure and some others; about 2.7% of the full set was active somewhere.

SMILES | V1aR counter | OX1R antag-1 | OX1R antag-2 | OXTR potentiate | OXTR agonist | CHO parental Ca | OX1R HTRF conf | CHO-K1 HTRF
CC(=O)Nc1c([N+](=O)[O-])cc2[nH]c(=O)[nH]c2c1[N+](=O)[O-] | 0 | 185* | -12 | -8 | 0 | -3 | 50 | 71*
CN1C(=O)C2(N=c3ccccc3=N2)c2ccccc21 | -1 | 79* | 3 | 6 | -1 | -10 | 86* | -3
CC(=O)Oc1ccc(NC(=O)Cc2ccccc2)cc1 | 0 | 3 | -20 | -4 | 0 | 4 | nt | nt
CCCS(=O)(=O)N1CCCC(C(=O)Nc2ccc3c(c2)CCC3)C1 (stereo unspecified) | 0 | 15 | -21 | -13 | 0 | -12 | nt | nt
Cc1ccc(S(=O)(=O)N(C)C)cc1NC(=O)CCc1ccccc1 | 0 | 4 | -25 | 2 | 0 | -12 | nt | nt
O=C(NC1CCCCC1)c1sc(=S)n2c1[nH]c(=O)c1ccccc12 | 12 | 82* | -17 | -17 | 14 | -3 | 56* | 10
COc1ccc(C(=O)NCCCN2CCOCC2)cc1 | 0 | 27 | -7 | 3 | 0 | 1 | nt | nt
O=C(Nc1nc2ccccc2s1)c1ccccc1 | 0 | 10 | -20 | -16 | -2 | -10 | nt | nt
COc1cc(OC)cc(C(=O)Nc2cccc3cccnc23)c1 | -1 | 81* | -3 | -16 | -2 | -12 | 75* | 6
CCN(CC)c1ccc2nc3ccccc3[n+](CC)c2c1 | 1 | 149* | 1 | -8 | -1 | -8 | 110* | 157*
COc1ccc(N(CC(=O)NCc2ccco2)C(=O)CNS(=O)(=O)c2ccc(Cl)cc2)cc1 | 1 | 28 | -18 | -12 | 2 | -19 | nt | nt
CC1(C)Cc2ccccc2C2=NNC(=O)C2=N1 | -1 | 117* | -6 | -20 | 1 | 1 | 54 | 78*
Cc1ccc2c(ccn3cc4c(c(=O)n(C)c(=O)n4C)c23)c1 | 0 | 86* | -2 | 2 | -1 | -17 | 88* | 6
Cc1ccc(N=Nc2c(=O)[nH]n3c(C)cc(C)nc23)cc1 | -1 | 174* | -25 | -6 | -1 | -14 | 48 | 80*
COc1ccc(C(=O)NCCN2C(=O)S/C(=C\c3cccnc3)C2=O)c(OC)c1OC | 2 | 82* | -14 | -5 | 1 | -20 | 58* | 24*
Cc1c(C#N)c(O)n(CCO)c(=O)c1N=Nc1ccc(S(N)(=O)=O)cc1 | 1 | 161* | -24 | -3 | 2 | -9 | 64* | 83*
CCCCn1c(CN2CCN(c3cccc(Cl)c3)CC2)nc2c1c(=O)n(C)c(=O)n2C | -1 | 16 | -32 | -4 | -1 | -15 | nt | nt
CC(=O)c1ccc(Nc2ccc([N+](=O)[O-])c3nonc23)cc1 | 12 | 78* | 0 | -6 | 10 | 20 | 41 | 39*
C/C(=N\NC(=O)c1cc([N+](=O)[O-])cc([N+](=O)[O-])c1)c1ccco1 | 0 | 81* | -19 | 1 | -1 | -8 | 56* | 89*
Cc1ccc(C(=O)c2c(C)oc3c2C(=O)C(=O)c2ccccc2-3)cc1 | 1 | 135* | -7 | -15 | -1 | -31 | 70* | 27*
CCCCN(CC)CCCNC(=O)c1cc2cc3ccc(OC)cc3nc2o1 | 1 | 104* | -20 | -5 | 1 | -25 | 45 | 49*
O=C(CCc1nnc(CCc2c[nH]c3ccccc23)o1)NC1CCC1 | 0 | 13 | -8 | 1 | 2 | -15 | nt | nt
COC(=O)COc1c(/C=C\c2nc(O)c([N+](=O)[O-])c(=O)[nH]2)cccc1OC | 0 | 34 | -12 | -6 | 1 | 2 | nt | nt
CC(=O)c1c(C)n([O-])c2cc(F)c(F)cc2[n+]1=O | 1 | 81* | -2 | 0 | 1 | -12 | 67* | 54*
Cc1nc(S/C(C(=O)O)=C2/C(=O)Nc3ccccc32)n[nH]1 | 1 | 78* | -6 | 1 | 0 | -2 | 42 | 46*
SMILES | V1aR counter | OX1R antag-1 | OX1R antag-2 | OXTR potentiate | OXTR agonist | CHO parental Ca | OX1R HTRF conf | CHO-K1 HTRF
Cc1cc(C)c(C)c(S(=O)(=O)NC(C(=O)NCCc2ccco2)C(C)C)c1C (stereo unspecified) | -1 | 19 | -15 | -8 | -2 | -26 | nt | nt
NC(=S)N=Nc1c(O)[nH]c2ccc(F)cc12 | 1 | 83* | 5 | -10 | 0 | -2 | 46 | 36*
CCSc1nnc(-c2ccccc2N=Cc2c(C)[nH]n(-c3ccccc3)c2=O)c(=O)[nH]1 | 0 | 44 | -2 | -2 | 0 | -5 | nt | nt
COc1ccccc1CNC(=O)CCS(=O)(=O)c1ccc2c(c1)CCN2C(C)=O | -1 | 9 | -19 | -17 | -1 | -5 | nt | nt
CCOc1ccccc1N(CC(=O)NCCSc1ccccn1)S(=O)(=O)c1ccccc1 | 1 | 80* | 16 | -7 | 3 | -37 | 77* | 8
N=c1c(C(=O)NCCc2ccccc2)cc2c(=O)n3ccccc3nc2n1CC1CCCO1 (stereo unspecified) | 2 | 88* | -26 | -3 | -1 | -21 | 83* | 62*
CN(C)/C=C/C(=O)c1ccn(S(=O)(=O)c2ccccc2)c1 | 0 | 3 | 10 | -9 | 0 | -5 | nt | nt
CCOc1ccc(N(CC(=O)N/N=C/c2cc([N+](=O)[O-])ccc2Cl)S(C)(=O)=O)cc1 | -1 | 81* | 13 | -11 | -3 | 0 | 22 | 7
CCOC(=O)N/N=C(/C)c1ccc([N+](=O)[O-])o1 | 0 | 93* | 8 | -4 | 0 | -1 | 52 | 77*
c1cncc(-c2nc(N3CCCCCC3)c3ccccc3n2)c1 | -1 | 30 | -26 | -3 | -3 | -24 | nt | nt
COc1ccc2nc(Nc3nc(C)c(C(C)=O)s3)sc2c1 | -2 | 81* | 4 | -10 | -3 | -24 | 52 | 2
Cc1cc(S(=O)(=O)NCc2ccccc2)ccc1OCC(=O)NCc1ccccn1 | 5 | 26 | -6 | -11 | 4 | 2 | nt | nt
